# Experimental data collected from several papers.
# Lines come from different studies, so protocols differ.
# Target: Dual serine/threonine and tyrosine protein kinase (DSTYK, Homo sapiens, UniProt Q6XUX3)
# One construct used (Q6XUX3 1-929): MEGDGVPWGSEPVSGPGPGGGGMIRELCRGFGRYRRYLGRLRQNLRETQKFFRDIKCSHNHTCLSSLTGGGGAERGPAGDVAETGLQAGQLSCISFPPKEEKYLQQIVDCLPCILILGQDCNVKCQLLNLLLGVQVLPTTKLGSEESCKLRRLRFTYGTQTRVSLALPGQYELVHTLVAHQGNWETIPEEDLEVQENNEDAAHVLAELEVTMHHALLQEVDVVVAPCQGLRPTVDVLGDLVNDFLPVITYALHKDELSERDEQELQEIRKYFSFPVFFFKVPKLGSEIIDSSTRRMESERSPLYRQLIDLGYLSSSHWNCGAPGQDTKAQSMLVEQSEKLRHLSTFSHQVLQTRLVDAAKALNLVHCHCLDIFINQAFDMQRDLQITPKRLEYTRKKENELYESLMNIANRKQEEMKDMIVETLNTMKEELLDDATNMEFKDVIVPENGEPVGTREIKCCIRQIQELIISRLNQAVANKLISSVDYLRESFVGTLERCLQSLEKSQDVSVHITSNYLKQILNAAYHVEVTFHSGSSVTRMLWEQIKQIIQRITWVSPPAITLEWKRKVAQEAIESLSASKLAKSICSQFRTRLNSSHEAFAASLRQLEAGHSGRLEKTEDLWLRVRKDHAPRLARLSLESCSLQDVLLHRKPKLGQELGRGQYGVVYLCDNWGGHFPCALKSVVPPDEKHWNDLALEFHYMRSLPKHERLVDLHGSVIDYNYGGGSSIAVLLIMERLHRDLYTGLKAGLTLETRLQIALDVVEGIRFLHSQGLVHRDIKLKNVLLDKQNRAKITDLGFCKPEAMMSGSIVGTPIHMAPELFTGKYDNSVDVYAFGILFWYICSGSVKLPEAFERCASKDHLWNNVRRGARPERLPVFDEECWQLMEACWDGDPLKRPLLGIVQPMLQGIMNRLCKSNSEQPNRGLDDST
SMILES,test,conditions,remaining binding
CNC(=O)[C@@H]1CC[C@@H](n2c(-c3ccc4cnccc4c3)nc3ccc(C(=O)NCc4cccc(C(N)=O)c4)cc32)C1,"binding, competition with immobilised ligand",1 µM,100%
N[C@H]1CCN(c2nccc(-c3cnn4ncccc34)n2)C1,binding,1 µM,100%
COc1ncc2cc3ccccc3nc2c1C#N,"cell-free assay, competition with immobilised ligand",5 µM,100%
O=C(NCCCN1CCOCC1)c1ccc(Nc2nccc(-c3cc4ccccc4s3)n2)cc1,"binding, competition with immobilised ligand",1 µM,76%
C[C@@H]1CN(c2cc(-c3n[nH]c4ccc(OC5(C)CC5)cc34)ncn2)C[C@H](C)O1,"cell-free assay, competition with immobilised ligand",0.1 µM,77%
C=CC(=O)N1CCC(C(=O)NCC(=O)N2CCN(c3nc(-c4cnc(N)nc4C(F)F)nc(N4CCOCC4)n3)CC2)CC1,"binding, competition with immobilised ligand",1 µM,72%
F[C@@H]1CCN(c2nccc(-c3cnn4ncccc34)n2)C1,binding,1 µM,100%
CC(C)(O)c1cncc(-c2nc3ccc(F)cc3n2C2CC2)c1,"cell-free assay, competition with immobilised ligand",1 µM,100%
FC(F)(F)Oc1cccc(-c2cnc3ccc(-c4ccncc4)nn23)c1,"binding, competition with immobilised ligand",5 µM,49%
O=C(c1ccc(Nc2nccc(-c3cc4ccccc4s3)n2)cc1)N1CCC(N2CCCC2)CC1,"binding, competition with immobilised ligand",1 µM,37%
CCOC(=O)c1cc2cc(-c3cc(C(=O)NCc4ccc(C(=O)O)cc4)nn3C)ccc2[nH]1,"cell-free assay, competition with immobilised ligand",0.1 µM,69%
c1cnn2ncc(-c3ccnc(N4CCC45COC5)n3)c2c1,binding,1 µM,79%
CN1CCN(c2cnc3c(C4CCN(C(=O)c5ccc(OC(F)(F)F)cc5N)CC4)ncnc3c2)CC1,"cell-free assay, competition with immobilised ligand",1 µM,100%
COc1ccnn2ncc(-c3ccnc(N(C)C)n3)c12,binding,1 µM,100%
O=C(Nc1c[nH]nc1C(=O)NC1CCNCC1)c1cc(F)cc(F)c1,"binding, competition with immobilised ligand",1 µM,87%
C[C@@H]1CCN(c2nccc(-c3cnn4ncccc34)n2)C1,binding,1 µM,77%
CNC(=O)c1ccc(Nc2ncc(C(F)(F)F)c(NCc3nccnc3N(C)S(C)(=O)=O)n2)cc1,"cell-free assay, competition with immobilised ligand",0.1 µM,87%
CN(C)c1ncc(F)c(-c2cnn3ncccc23)n1,binding,1 µM,69%
CO[C@@H](C)c1c(Nc2ccc([C@@H](N(C)C(=O)C3CCS(=O)(=O)CC3)C(F)(F)F)cc2)cnc2cc(Cl)nn12,"cell-free assay, competition with immobilised ligand",1 µM,100%
O=C(c1ccc(Nc2ncc(Cl)c(-c3ccc(Cl)s3)n2)cc1)N1CCC(N2CCCC2)CC1,"binding, competition with immobilised ligand",1 µM,14%
O=C1CCc2cc(Nc3cc(OC4CCOCC4)c([N+](=O)[O-])cc3Cl)ccc2N1,"cell-free assay, competition with immobilised ligand",1 µM,90%
CN(CCCC(F)(F)F)c1nccc(-c2cnn3ncccc23)n1,binding,1 µM,88%
